In ChEMBL document CHEMBL3272266, “Dibenzotropone- and dibenzosuberonecarboxylic acids with bronchodilator activity” (J Med Chem, 1979):
Activity calls are given as the source filed them. No cut-off for these calls is given here.

Columns and labels:
[1] = test system: Cavia porcellus; test: Bronchodilator activity in guinea pig assessed as protection against histamine aerosol-induced bronchoconstriction at 100 mg/kg, ip treated for 15 mins prior to histamine aerosol-challenge measured after 5 mins relative to control; format: functional; settings: route intraperitoneal
In short: (§1)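 Guinea pigs in groups of eight; a control group of eight is first confirmed to collapse. Compound given ip 15 min or orally 30 min before exposure to 0.04% aqueous histamine aerosol for 5 min. Percent protection = 100 × animals not collapsing during the 5-min exposure / total animals. Significance by chi-square with Yates correction against 66 control animals.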

[2] = Bronchodilator activity in guinea pig trachea assessed as relaxation of tracheal smooth muscle at 0.05 to 0.5 ug/ml after 15 mins relative to aminophylline; format: functional, Cavia porcellus
In short: (§2)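 Guinea pig trachea cut into rings tied as a chain, in Krebs-Henseleit at 37 °C aerated with 5% CO2/95% O2, resting load 0.2–0.5 g, tone recorded isometrically after stabilization. Sodium salts in water, up to 5 µg/mL, 15-min exposure. Potency estimated against aminophylline by a three- or four-point assay from concentration–relaxation plots, one preparation per agent.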

[3] = test system: Cavia porcellus; test: Bronchodilator activity in trachea and jugular vein cannulated guinea pig assessed as inhibition of histamine-induced response at 25 mg/kg, iv after 5 mins relative to control; format: functional
In short: (§3)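 Cannulated guinea pigs given histamine phosphate 10 µg/kg iv in buffered saline. Test agent given 5 min later as the sodium salt in water via jugular cannula, one dose per animal, then histamine repeated 5 min after dosing. Percent inhibition = maximum pulmonary resistance after the agent versus before it.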

[4] = test system: Cavia porcellus; test: Bronchodilator activity in trachea and jugular vein cannulated guinea pig assessed as inhibition of histamine-induced response at 12.5 mg/kg, iv after 5 mins relative to control; format: functional; in short: as §3
[5] = test system: Cavia porcellus; test: Bronchodilator activity in trachea and jugular vein cannulated guinea pig assessed as inhibition of histamine-induced response at 6.25 mg/kg, iv after 5 mins relative to control; format: functional; in short: as §3
[6] = test system: Cavia porcellus; test: Bronchodilator activity in trachea and jugular vein cannulated guinea pig assessed as inhibition of histamine-induced response at 3.175 mg/kg, iv after 5 mins relative to control; format: functional; in short: as §3
[7] = test system: Cavia porcellus; test: Toxicity in trachea and jugular vein cannulated histamine-induced guinea pig assessed as severe airway constriction at 25 mg/kg, iv; format: organism-based; parameters: dose 25 mg/kg, route intravenous; settings: in vivo
In short: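 Guinea pigs cannulated in the jugular vein dosed iv with the sodium salt in water. Animals showing severe airway constriction after dosing were recorded and received no histamine challenge.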

[8] = test system: Cavia porcellus; test: Bronchodilator activity in guinea pig assessed as protection against histamine aerosol-induced bronchoconstriction at 50 mg/kg, ip treated for 15 mins prior to histamine aerosol-challenge measured after 5 mins relative to control; format: functional; settings: route intraperitoneal
[9] = Bronchodilator activity in guinea pig trachea assessed as relaxation of tracheal smooth muscle at 0.005 to 5 ug/ml after 15 mins relative to aminophylline; format: functional, Cavia porcellus; in short: as §2
[10] = (§4) Bronchodilator activity in guinea pig trachea assessed as relaxation of tracheal smooth muscle at 0.5 to 5 ug/ml after 15 mins relative to aminophylline; format: functional, Cavia porcellus; in short: as §2
[11] = test system: Cavia porcellus; test: Bronchodilator activity in guinea pig assessed as protection against histamine aerosol-induced bronchoconstriction at 90 mg/kg, po treated for 30 mins prior to histamine aerosol-challenge measured after 5 mins; format: functional, organism-based; parameters: dose 90 mg/kg; in short: as §1
[12] = organism: Cavia porcellus; test: as §4; format: functional; in short: as §2
[13] = test system: Cavia porcellus; test: Bronchodilator activity in guinea pig assessed as protection against histamine aerosol-induced bronchoconstriction at 75 mg/kg, ip treated for 15 mins prior to histamine aerosol-challenge measured after 5 mins relative to control; format: functional; settings: route intraperitoneal
[14] = test system: Cavia porcellus; test: Bronchodilator activity in guinea pig assessed as protection against histamine aerosol-induced bronchoconstriction at 200 mg/kg, po treated for 30 mins prior to histamine aerosol-challenge measured after 5 mins; format: functional, organism-based; parameters: dose 200 mg/kg; in short: as §1
[15] = Bronchodilator activity in guinea pig trachea assessed as relaxation of tracheal smooth muscle at 0.125 to 0.5 ug/ml after 15 mins relative to aminophylline; format: functional, Cavia porcellus; in short: as §2
[16] = test system: Cavia porcellus; test: Bronchodilator activity in guinea pig assessed as protection against histamine aerosol-induced bronchoconstriction at 90 mg/kg, ip treated for 15 mins prior to histamine aerosol-challenge measured after 5 mins relative to control; format: functional; settings: route intraperitoneal; in short: as §1

Compound | Activity [1] [%] | further results
CC(C)Oc1ccc2ccc3ccc(C(=O)O)cc3c(=O)c2c1 | 62.5 | –
O=C([O-])c1ccc2c(c1)C(=O)c1ccccc1CC2.[Na+] | – | fold change (FC) [2]: 7
Cc1cccc2c1CCc1cc(C(=O)O)ccc1C2=O [listing 1 of 2 here] | – | inhibition in vivo at 25 mg/kg [3]: 0%; inhibition in vivo at 12.5 mg/kg [4]: 0%; inhibition in vivo at 6.25 mg/kg [5]: 0%; inhibition in vivo at 3.175 mg/kg [6]: 0%
O=C([O-])c1ccc2c(c1)CCc1c(Cl)cccc1C2=O.[Na+] | – | Activity [7]: Toxic; inhibition in vivo at 12.5 mg/kg [4]: 76%
O=C(O)c1ccc2c(c1)CCc1ccccc1C2=O [listing 1 of 3 here] | 62.5 | –
CC(C)Oc1ccc2c(c1)C(=O)c1cc(C(=O)O)ccc1CC2 | – | Activity [8]: 0%
Cc1ccc2c(c1)C(=O)c1ccc(C(=O)O)cc1CC2 | 62.5 | –
O=C(O)c1ccc2ccc3ccccc3c(=O)c2c1 | 62.5 | –
Cc1cccc2c1CCc1cc(C(=O)O)ccc1C2=O [listing 2 of 2 here] | 87.5 | –
N#Cc1ccc2c(c1)C(=O)c1cc(C(=O)[O-])ccc1CC2.[Na+] | – | fold change (FC) [2]: 5
O=C([O-])c1ccc2c(c1)C(=O)c1cc(Cl)ccc1CC2.[Na+] | – | fold change (FC) [9]: 25
O=C([O-])c1ccc2c(c1)CCc1ccc(Br)cc1C2=O.[Na+] | – | fold change (FC) [10]: 7
O=C(O)c1ccc2c(=O)c3cccc(F)c3ccc2c1 [listing 1 of 2 here] | 25 | –
CC(=O)c1ccc2c(c1)C(=O)c1ccc(C(=O)O)cc1CC2 | 25 | –
CC(C)c1cccc2c1CCc1cc(C(=O)O)ccc1C2=O | 25 | Activity [11]: inactive
Cc1ccc2c(c1)CCc1cc(C(=O)[O-])ccc1C2=O.[Na+] | – | Activity [7]: Toxic; inhibition in vivo at 12.5 mg/kg [4]: 0%
N#Cc1ccc2c(c1)C(=O)c1cc(C(=O)O)ccc1CC2 | 0 | –
O=C(O)c1ccc2c(c1)CCc1ccccc1C2=O [listing 2 of 3 here] | – | inhibition in vivo at 25 mg/kg [3]: 11%; inhibition in vivo at 12.5 mg/kg [4]: 0%
CC(C)c1ccc2c(c1)C(=O)c1cc(C(=O)O)ccc1CC2 | 25 | –
O=C(O)c1ccc2c(c1)CCc1c(Cl)cccc1C2=O [listing 1 of 2 here] | 75 | –
CC(C)Oc1ccc2c(c1)C(=O)c1cc(C(=O)[O-])ccc1CC2.[Na+] | – | fold change (FC) [2]: 0.5
Cc1ccc2c(c1)CCc1cc(C(=O)O)ccc1C2=O | 12.5 | –

Compound | Activity [1] [%] | further results
O=C(O)c1ccc2c(c1)C(=O)c1ccc(Br)cc1CC2 | 0 | –
O=C(O)c1ccc2c(c1)C(=O)c1cc(Br)ccc1CC2 | 62.5 | –
O=C(O)c1ccc2c(c1)CCc1cc(Br)ccc1C2=O | 25 | –
CC(C)c1ccc2c(c1)C(=O)c1ccc(C(=O)O)cc1CC2 | 62.5 | –
O=C(O)c1ccc2c(=O)c3cccc(Br)c3ccc2c1 | 25 | –
COc1ccc2c(c1)CCc1cc(C(=O)O)ccc1C2=O [listing 1 of 2 here] | – | inhibition in vivo at 25 mg/kg [3]: 20%
O=C(O)c1ccc2c(c1)CCc1ccccc1C2=O [listing 3 of 3 here] | – | Activity [12]: inactive
O=C(O)c1cc2ccccc2c(=O)c2ccccc12 | 0 | –
O=C(O)c1ccc2c(c1)C(=O)c1ccccc1CC2 | 0 | –
COc1ccc2c(c1)CCc1cc(C(=O)O)ccc1C2=O [listing 2 of 2 here] | 37.5 | –
O=C(O)c1ccc2ccc3ccc(Br)cc3c(=O)c2c1 | 12.5 | –
O=C(O)c1cccc2c1CCc1ccccc1C2=O | 0 | –
O=C(O)c1ccc2ccc3ccc(Cl)cc3c(=O)c2c1 | 0 | –
CC(=O)c1ccc2c(c1)C(=O)c1cc(C(=O)[O-])ccc1CC2.[Na+] | – | fold change (FC) [2]: <1
CC(=O)c1ccc2ccc3ccc(C(=O)O)cc3c(=O)c2c1 | 37.5 | –
O=C(O)c1ccc2c(=O)c3cccc(F)c3ccc2c1 [listing 2 of 2 here] | – | inhibition in vivo at 25 mg/kg [3]: 43%; inhibition in vivo at 12.5 mg/kg [4]: 22%
O=C(O)c1ccc2c(c1)C(=O)c1cccc(Br)c1CC2 | 0 | –
O=C(O)c1ccc2c(c1)CCc1ccc(Br)cc1C2=O | 50 | –
O=C(O)c1cccc2c(=O)c3ccccc3ccc12 | 12.5 | –
O=C(O)c1ccc2c(c1)CCc1c(Cl)cc(Cl)cc1C2=O | 50 | –
Cn1c(=O)c2[nH]cnc2n(C)c1=O.Cn1c(=O)c2[nH]cnc2n(C)c1=O.NCCN [AMINOPHYLLINE] | 75 | Activity [8]: 25%; Activity [13]: 50%
O=C(O)c1ccc2c(c1)C(=O)c1ccc(Cl)cc1CC2 | 25 | –

Compound | Activity [1] [%] | further results
O=C(O)c1ccc2c(c1)CCc1ccc(Cl)cc1C2=O | 0 | –
O=C(O)c1ccc2ccc3ccc(C(=O)O)cc3c(=O)c2c1 | 25 | –
O=C(O)c1ccc2c(c1)C(=O)c1cc(Cl)ccc1CC2 | 25 | –
CC(C)Oc1ccc2c(c1)C(=O)c1ccc(C(=O)O)cc1CC2 | 50 | –
O=C(O)c1ccc2c(=O)c3ccccc3ccc2c1 | 0 | –
COc1ccc2c(c1)C(=O)c1ccc(C(=O)O)cc1CC2 [listing 1 of 2 here] | 50 | –
O=C(O)c1ccc2c(c1)CCc1c(F)cccc1C2=O | 75 | –
CC(C)c1ccc2c(c1)C(=O)c1cc(C(=O)[O-])ccc1CC2.[Na+] | – | fold change (FC) [10]: 5
COc1ccc2c(c1)C(=O)c1cc(C(=O)O)ccc1CC2 | 50 | –
CC(=O)c1ccc2c(c1)C(=O)c1cc(C(=O)O)ccc1CC2 | 62.5 | –
O=C([O-])c1ccc2c(c1)CCc1c(Cl)cc(Cl)cc1C2=O.[Na+] | – | Activity [7]: Toxic; inhibition in vivo at 12.5 mg/kg [4]: 53%
N#Cc1ccc2c(c1)CCc1ccc(C(=O)O)cc1C2=O | 12.5 | –
O=C(O)c1ccc2c(c1)CCc1c(Cl)cccc1C2=O [listing 2 of 2 here] | – | Activity [14]: inactive
O=C(O)c1ccc2c(=O)c3cc(Cl)cc(Cl)c3ccc2c1 | 0 | –
O=C([O-])c1ccc2c(c1)CCc1ccc(Cl)cc1C2=O.[Na+] | – | Activity [7]: Toxic; inhibition in vivo at 12.5 mg/kg [4]: 24%; inhibition in vivo at 6.25 mg/kg [5]: 0%
Cc1cc(C)c2c(c1)C(=O)c1cc(C(=O)O)ccc1CC2 | 37.5 | –
CC(C)c1ccc2c(c1)C(=O)c1ccc(C(=O)[O-])cc1CC2.[Na+] | – | fold change (FC) [15]: 10
O=C(O)c1ccc2c(c1)C(=O)c1cc(O)ccc1CC2 | 12.5 | –
COc1ccc2c(c1)C(=O)c1ccc(C(=O)O)cc1CC2 [listing 2 of 2 here] | – | inhibition in vivo at 25 mg/kg [3]: 68%; inhibition in vivo at 12.5 mg/kg [4]: 13%
O=C([O-])c1ccc2c(c1)C(=O)c1cc(Br)ccc1CC2.[Na+] | – | fold change (FC) [15]: 10; inhibition in vivo at 25 mg/kg [3]: 61%; inhibition in vivo at 12.5 mg/kg [4]: 0%
O=C(O)c1ccc2c(c1)CCc1c(Br)cccc1C2=O [listing 1 of 2 here] | – | inhibition in vivo at 25 mg/kg [3]: 77%; inhibition in vivo at 12.5 mg/kg [4]: 46%; inhibition in vivo at 6.25 mg/kg [5]: 0%
O=C(O)c1ccc2c(c1)CCc1c(Br)cccc1C2=O [listing 2 of 2 here] | – | Activity [16]: 75%
